Compounds with a hit are over-represented: about 3.5% of the library has one in this group of screens.
RGS4 act – RGS4 potentiation or activation | HEK293 M3R/inducible RGS4, carbachol calcium flux Fluo4; stronger effect = lower value | B-score at 10 µM | 0.92% of 310,000 active;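 active = B-score of the integrated calcium signal more than 4 SD below the library mean, with starting fluorescence not abnormally high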;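 also: negative B-score means reduced calcium response which marks RGS4 activation or potentiation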
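Assay system: Inducible-RGS4 HEK293 cells carrying M3 receptor | Schedule: Compound preincubation 20 min at room temperature before agonist | Signal: Kinetic calcium fluorescence imaging with Fluo4-AM dye, 2 µM | Read-out basis: B score from integrated fluorescence ratio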
MrgX1 antagonist – blocks BAM8-22 activation of human MrgX1 receptor; B-score at 10 µM; MRGX1-HEK293 calcium flux, Fluo-4, BAM8-22 antagonism; stronger effect = lower value; AID 588676; 1.3% of 310,000 active;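 active = calcium-response B-score plate-corrected more than 3 library SD below zero, starting fluorescence within 5 deviations, no agonist response on first addition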;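 also: peak minus trough fluorescence over baseline after final BAM8-22 challenge near maximal dose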
Target sequence (Q96LB2 whole entry, looked up): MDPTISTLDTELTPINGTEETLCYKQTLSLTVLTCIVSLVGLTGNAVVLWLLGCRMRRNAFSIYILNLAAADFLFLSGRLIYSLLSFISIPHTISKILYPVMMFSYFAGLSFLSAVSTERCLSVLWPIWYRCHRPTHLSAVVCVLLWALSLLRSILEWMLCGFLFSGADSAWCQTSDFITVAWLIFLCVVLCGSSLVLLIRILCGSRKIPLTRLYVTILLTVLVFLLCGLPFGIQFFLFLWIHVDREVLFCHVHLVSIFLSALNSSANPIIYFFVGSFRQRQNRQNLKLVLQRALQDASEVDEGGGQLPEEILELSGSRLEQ
MrgX1 agonist – human MrgX1 receptor agonism, primary screen; Q96LB2; B-score at 10 µM; MrgX1-HEK293 cells, Fluo-4 calcium fluorescence, agonist mode; stronger effect = higher value; 0.44% of 310,000 active;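 active = calcium response B-score plate-corrected fluorescence ratio at least 3 library SD, with starting fluorescence B-score inside 5 SD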
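Assay system: stable human MrgX1 HEK293 cell line. Quantity: 15,000 cells per well. Schedule: cells plated overnight, dye loaded 0.5 h 37 °C, 0.5 h room temperature. Detection: Fluo-4 NW calcium-flux fluorescence, kinetic read. Read-out basis: peak-minus-minimum fluorescence over baseline, converted to B scores. Control set: positive and negative control wells on each plate.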
MrgX1 allo act – human MrgX1 positive allosteric modulation, primary screen | MrgX1-HEK293, Fluo-4 calcium flux, FDSS; stronger effect = higher value | B-score at 10 µM | 0.63% of 310,000 active;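 active = plate-corrected calcium response at least 3 library SD above typical, normal starting fluorescence, not activating the receptor alone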;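 also: compound read alongside a low EC10 to EC30 dose of BAM8-22 agonist; peak minus trough fluorescence over baseline measured at the second addition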
RGS4 block – human RGS4 inhibition; P49798; HEK293 M3R/RGS4 inducible, Fluo-4 calcium flux; stronger effect = higher value; triggered by carbachol at its EC20; B-score at 10 µM; 0.45% of 310,000 active;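 active = B-score, a plate-corrected calcium signal, over three deviations above library mean, with baseline fluorescence within five deviations of library mean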;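 also: RGS4 expression induced by doxycycline in cells with stable M3 receptor; B-score is computed from the integrated fluorescence ratio over baseline after carbachol; higher B-score means a larger calcium signal and so more RGS4 inhibition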
RGS4 inh valid – RGS4 inhibitor validation; shares compounds with RGS4 block; HEK293 M3R/RGS4, carbachol calcium Fluo-4 fluorescence; carbachol added at its EC20; 0 = buffer wells, 100 = carbachol control; calcium response, % at 10 µM; 65% of 1,700 active; AID 492999;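 active = duplicate-averaged calcium response above the buffer-only control mean plus 5 SD of those controls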;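 also: integrated fluorescence ratio F max minus min over baseline F0; higher response in RGS4-induced cells means RGS4 inhibition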
RGS4 uninduced – checks RGS4 inhibitor effects in non-induced HEK293 M3R cells; carbachol calcium Fluo-4; submaximal (EC20) carbachol stimulus; buffer wells 0%, carbachol control wells 100%; activity (percent), % at 10 µM; shares compounds with RGS4 block; 20% of 1,900 active; call rule not given here;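 also: RGS4 induction absent so cells express M3R without RGS4; higher means more calcium signal and flags a non-specific hit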
RGS4 inh ctr2 – second RGS4 inhibitor counter-screen in uninduced cells lacking carbachol; 22% of 1,900 active; calcium response (agonist-mode artifact), % at 10 µM; HEK293 M3R/RGS4 non-induced, Fluo-4 calcium, no carbachol; normalised: buffer wells 0%, carbachol wells 100%; shares compounds with RGS4 block;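 active = duplicate-averaged calcium rise in uninduced cells above buffer wells' mean plus 5 SD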
* marks the source's active call; other numbers are inactive results; i = inactive; . = no result shown.

SMILES	RGS4 act	MrgX1 antagonist	MrgX1 agonist	MrgX1 allo act	RGS4 block	RGS4 inh valid	RGS4 uninduced	RGS4 inh ctr2
Cc1ccc(S(=O)(=O)N(C)CC(=O)O/N=C(\N)c2cccc(Br)c2)cc1	i	i	i	i	i	.	.	.
CCOc1ccc(NS(=O)(=O)c2ccc(C(=O)NCC3(N(C)C)CCCCC3)cc2)cc1	i	i	i	i	i	.	.	.
O=C(/C=C/c1ccc([N+](=O)[O-])cc1)c1cccnc1	i	i	i	i	18.3*	39.0%*	52.5%*	i
CCOc1ccc(C(=O)c2cc([N+](=O)[O-])ccc2Cl)cc1	i	i	i	i	i	.	.	.
CCCC(O)(CCN1CCCCC1)c1ccc(OCC)cc1 (stereo not given)	i	i	i	i	i	.	.	.
COc1ccc(/C=C2/C(=O)ON=C2c2ccccc2)cc1OC	i	i	i	i	i	.	i	64.0%*
O=C(NC1CCCCCC1)c1ccc(Br)o1	i	i	i	i	i	.	.	.
CC(=O)Nc1nc(-c2ccc3ccccc3c2)cs1	i	i	i	i	5.13*	i	i	i
Cc1ccc(-c2cc(-c3ccccc3)nc(N)c2C#N)o1	i	i	i	i	i	i	i	i
Nc1cccn2c(-c3ccc(Cl)c(Cl)c3)cnc12	i	i	i	i	12*	7.5%*	i	i
O=C(c1ccc2nc(Cc3ccccc3F)oc2c1)N1CC[C@H](O)C1	i	i	i	i	i	.	.	.
CS(=O)(=O)c1nsc2nc(=O)c(/C=C3\C=Nc4ccccc43)c(N)n12	i	i	i	i	i	.	.	.
O=C(/C=C/c1cccnc1)c1ccc([N+](=O)[O-])cc1	i	i	i	i	6.05*	43.0%*	54.5%*	i
C=CCOc1nc2sc(C)c(C)c2c(=O)n1-c1ccccc1	i	i	i	i	6.04*	i	i	i
Cc1ccc(NS(=O)(=O)c2ccc(NC(=O)CN(c3cc([N+](=O)[O-])ccc3C)S(C)(=O)=O)cc2)c(C)c1	i	i	i	i	8.64*	23.0%*	i	i
Cc1c([C@@H]2C[C@H]3CN(Cc4cccc(Cl)c4)C(=O)[C@]34CCCN24)cnn1C	i	i	i	i	i	.	.	.
O=C1/C(=C/c2ccc(O)cc2)SC(=S)N1Cc1cccnc1	i	i	i	i	i	.	.	.
O=C(CN1C(=O)C(=O)c2ccccc21)c1ccccc1	i	i	i	i	i	.	.	.
Cc1cc(C)nc(OC(=O)c2c(Cl)cc(Cl)cc2Cl)n1	i	i	i	i	i	.	.	.
CC(=O)C1=C(O)C(=O)N(c2cc(C(C)(C)C)on2)C1c1ccc(Br)cc1 (stereo not given)	i	i	i	i	7.77*	44.0%*	30.5%*	i
Cc1ccc(N2NC(=O)/C(=C\c3cc4c(cc3[N+](=O)[O-])OCO4)C2=O)cc1C	i	i	i	i	25.6*	69.0%*	i	33.5%*
O=C(O)Cc1cc(C(=O)Nc2ccc(Br)cc2)sc1-c1ccccc1	i	i	i	i	i	.	.	.
